Data from ChEMBL document CHEMBL1649124, “Genetic variability among ampC genes from acinetobacter genomic species 3” (Antimicrob Agents Chemother, 2009).
In brackets after ≈: the same amount, converted by molar mass.

How the values were obtained:
Assay type in all cases: functional
Escherichia coli [1] = assay: Antibacterial activity against Escherichia coli DH5alpha carrying ampC gene of Acinetobacter genomosp. 3 isolate 69 by Etest method
How it was run: (§1)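 E. coli DH5α expressing the AG3 isolate ampC gene, PCR-amplified (high-fidelity system, 28 cycles) and cloned into BamHI/HindIII sites of pBGS18 (kanamycin marker) under the CTX-M-14 β-lactamase promoter. Grown at 37°C in LB, with kanamycin 50 µg/ml when needed. β-Lactam MICs determined by Etest per the manufacturer's instructions.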

Acinetobacter pittii [2] = assay: Antibacterial activity against Acinetobacter genomosp. 3 isolate 109 by Etest method
How it was run: (§2)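 MICs for AG3 clinical isolates were read by Etest following the manufacturer's instructions. Isolates were stored at –80°C in 10% Brucella glycerol broth before testing.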

Acinetobacter pittii [3] = assay: Antibacterial activity against Acinetobacter genomosp. 3 isolate 20 by Etest method; how it was run: as §2
Escherichia coli [4] = assay: Antibacterial activity against Escherichia coli DH5alpha carrying ampC gene of Acinetobacter genomosp. 3 isolate 14 by Etest method; how it was run: as §1
Acinetobacter pittii [5] = assay: Antibacterial activity against Acinetobacter genomosp. 3 isolate 103 by Etest method; how it was run: as §2
Escherichia coli [6] = assay: Antibacterial activity against Escherichia coli DH5alpha carrying ampC gene of Acinetobacter genomosp. 3 isolate 109 by Etest method; how it was run: as §1
Acinetobacter pittii [7] = assay: Antibacterial activity against Acinetobacter genomosp. 3 isolate 60 by Etest method; how it was run: as §2
Acinetobacter pittii [8] = assay: Antibacterial activity against Acinetobacter genomosp. 3 isolate 65 by Etest method; how it was run: as §2
Acinetobacter pittii [9] = assay: Antibacterial activity against Acinetobacter genomosp. 3 isolate 90 by Etest method; how it was run: as §2
Acinetobacter pittii [10] = assay: Antibacterial activity against Acinetobacter genomosp. 3 isolate 67 by Etest method; how it was run: as §2
Escherichia coli [11] = assay: Antibacterial activity against Escherichia coli DH5alpha carrying ampC gene of Acinetobacter genomosp. 3 isolate 20 by Etest method; how it was run: as §1
Acinetobacter pittii [12] = assay: Antibacterial activity against Acinetobacter genomosp. 3 isolate 56 by Etest method; how it was run: as §2
Escherichia coli [13] = assay: Antibacterial activity against Escherichia coli DH5alpha carrying ampC gene of Acinetobacter genomosp. 3 isolate 103 by Etest method; how it was run: as §1
Acinetobacter pittii [14] = assay: Antibacterial activity against Acinetobacter genomosp. 3 isolate 21 by Etest method; how it was run: as §2
Acinetobacter pittii [15] = assay: Antibacterial activity against Acinetobacter genomosp. 3 isolate 195 by Etest method; how it was run: as §2
Escherichia coli [16] = assay: Antibacterial activity against Escherichia coli DH5alpha by Etest method
How it was run: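 E. coli DH5α host strain, grown at 37°C in LB medium. MICs of β-lactams determined by Etest following the manufacturer's instructions.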

Acinetobacter pittii [17] = assay: Antibacterial activity against Acinetobacter genomosp. 3 isolate 243 by Etest method; how it was run: as §2
Acinetobacter pittii [18] = assay: Antibacterial activity against Acinetobacter genomosp. 3 isolate 128 by Etest method; how it was run: as §2
Escherichia coli [19] = assay: Antibacterial activity against Escherichia coli DH5alpha carrying ampC gene of Acinetobacter genomosp. 3 isolate 195 by Etest method; how it was run: as §1
Acinetobacter pittii [20] = assay: Antibacterial activity against Acinetobacter genomosp. 3 isolate 14 by Etest method; how it was run: as §2
Escherichia coli [21] = assay: Antibacterial activity against Escherichia coli DH5alpha carrying ampC gene of Acinetobacter genomosp. 3 isolate 56 by Etest method; how it was run: as §1
Escherichia coli [22] = assay: Antibacterial activity against Escherichia coli DH5alpha carrying ampC gene of Acinetobacter genomosp. 3 isolate 65 by Etest method; how it was run: as §1
Acinetobacter pittii [23] = assay: Antibacterial activity against Acinetobacter genomosp. 3 isolate 52 by Etest method; how it was run: as §2
Acinetobacter pittii [24] = assay: Antibacterial activity against Acinetobacter genomosp. 3 isolate 69 by Etest method; how it was run: as §2

Structure (SMILES)	MIC (Escherichia coli [1]) [µg/mL]	MIC (Acinetobacter pittii [2]) [µg/mL]	MIC (Acinetobacter pittii [3]) [µg/mL]	MIC (Escherichia coli [4]) [µg/mL]	MIC (Acinetobacter pittii [5]) [µg/mL]	MIC (Escherichia coli [6]) [µg/mL]	MIC (Acinetobacter pittii [7]) [µg/mL]	MIC (Acinetobacter pittii [8]) [µg/mL]	MIC (Acinetobacter pittii [9]) [µg/mL]	MIC (Acinetobacter pittii [10]) [µg/mL]	MIC (Escherichia coli [11]) [µg/mL]	MIC (Acinetobacter pittii [12]) [µg/mL]	MIC (Escherichia coli [13]) [µg/mL]	MIC (Acinetobacter pittii [14]) [µg/mL]	MIC (Acinetobacter pittii [15]) [µg/mL]	MIC (Acinetobacter pittii [17]) [µg/mL]	MIC (Acinetobacter pittii [18]) [µg/mL]	MIC (Acinetobacter pittii [20]) [µg/mL]	MIC (Acinetobacter pittii [23]) [µg/mL]	MIC (Acinetobacter pittii [24]) [µg/mL]	further results
CC(C)(O/N=C(\C(=O)N[C@@H]1C(=O)N2C(C(=O)[O-])=C(C[n+]3ccccc3)CS[C@H]12)c1csc(N)n1)C(=O)O [CEFTAZIDIME]	0.19 (≈ 0.348 µM)	3 (≈ 5.49 µM)	4 (≈ 7.32 µM)	0.38 (≈ 0.695 µM)	4 (≈ 7.32 µM)	0.19 (≈ 0.348 µM)	3 (≈ 5.49 µM)	4 (≈ 7.32 µM)	6 (≈ 11 µM)	3 (≈ 5.49 µM)	0.75 (≈ 1.37 µM)	1.5 (≈ 2.74 µM)	0.5 (≈ 0.915 µM)	6 (≈ 11 µM)	4 (≈ 7.32 µM)	4 (≈ 7.32 µM)	3 (≈ 5.49 µM)	3 (≈ 5.49 µM)	3 (≈ 5.49 µM)	4 (≈ 7.32 µM)	MIC (Escherichia coli [16]): 0.19 µg/mL (≈ 0.348 µM); MIC (Escherichia coli [19]): 0.5 µg/mL (≈ 0.915 µM); MIC (Escherichia coli [21]): 0.25 µg/mL (≈ 0.457 µM); MIC (Escherichia coli [22]): 0.25 µg/mL (≈ 0.457 µM)
CO/N=C(\C(=O)N[C@@H]1C(=O)N2C(C(=O)O)=C(COC(N)=O)CS[C@H]12)c1ccco1 [CEFUROXIME]	32 (≈ 75.4 µM)	32 (≈ 75.4 µM)	48 (≈ 113 µM)	64 (≈ 151 µM)	48 (≈ 113 µM)	32 (≈ 75.4 µM)	64 (≈ 151 µM)	24 (≈ 56.6 µM)	16 (≈ 37.7 µM)	48 (≈ 113 µM)	96 (≈ 226 µM)	16 (≈ 37.7 µM)	64 (≈ 151 µM)	48 (≈ 113 µM)	64 (≈ 151 µM)	32 (≈ 75.4 µM)	32 (≈ 75.4 µM)	32 (≈ 75.4 µM)	32 (≈ 75.4 µM)	32 (≈ 75.4 µM)	MIC (Escherichia coli [16]): 1.5 µg/mL (≈ 3.53 µM); MIC (Escherichia coli [19]): 48 µg/mL (≈ 113 µM); MIC (Escherichia coli [21]): 48 µg/mL (≈ 113 µM); MIC (Escherichia coli [22]): 4 µg/mL (≈ 9.43 µM)
Cc1onc(-c2ccccc2Cl)c1C(=O)N[C@@H]1C(=O)N2[C@@H]1SC(C)(C)[C@@H]2C(=O)O [CLOXACILLIN]	–	2050 (≈ 4700 µM)	1020 (≈ 2350 µM)	–	1020 (≈ 2350 µM)	–	1020 (≈ 2350 µM)	1020 (≈ 2350 µM)	512 (≈ 1170 µM)	1880 (≈ 4300 µM)	–	512 (≈ 1170 µM)	–	512 (≈ 1170 µM)	1020 (≈ 2350 µM)	2050 (≈ 4700 µM)	2050 (≈ 4700 µM)	2050 (≈ 4700 µM)	1020 (≈ 2350 µM)	> 2050	–
